How the values were obtained:
[1] = molecular target: Human immunodeficiency virus type 1 reverse transcriptase (Human immunodeficiency virus 1, UniProt Q72547); test: Inhibition of wild type HIV-1 reverse transcriptase RNase-associated RNase H activity using RNA/DNA template-primer as substrate
In short: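 RNase H activity of wild-type RT, run independently of RDDP, with RDS1759 as positive control. Assays in triplicate; IC50 reported ± error.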

Leishmania major [2] = test: Antileishmanial activity against Leishmania major amastigotes infected in mouse macrophages assessed as parasite growth inhibition measured after 72 hrs by MTT based ELISA reader analysis; format: functional, organism-based; conditions: Macrophage
In short: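 L. major promastigotes from a patient isolate; amastigotes from infected BALB/c mice, grown inside mouse macrophages. Viable parasites read by MTT absorbance at 570 nm.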

[3] = Cytotoxicity against African green monkey Vero cells assessed as reduction in cell viability measured after 3 days by MTT assay; format: toxicity, cell-based; conditions: chlorocebus sabaeus, time 3 day
In short: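 Vero cells held 3 days with graded doses in RPMI 1640 with 5% FBS. Viability read by MTT colorimetry at 540 nm. CC50 from concentration–response curves against untreated controls; means of at least three independent experiments.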

[4] = Selectivity index, ratio of CC50 for cytotoxicity against African green monkey Vero cells to IC50 for antiparasitic activity against Toxoplasma gondii RH tachyzoites infected in African monkey Vero cells; format: toxicity, cell-based; conditions: read-out: Ratio CC50/IC50
In short: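 SI = Vero CC50 (3-day MTT, 540 nm read) divided by T. gondii RH IC50 (Vero host cells, microscopic count of infected cells); both values from concentration–response curves at 72 h.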

Toxoplasma gondii = test: Antiparasitic activity against Toxoplasma gondii RH tachyzoites infected in African green monkey Vero cells assessed as parasitic growth inhibition incubated for 72 hrs by inverted microscopic analysis; format: functional, organism-based
In short: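 RH-strain tachyzoites grown on Vero host cells in RPMI 1640 with 10% FBS and exposed to a range of concentrations, with atovaquone as positive control. Infected cells counted under an inverted microscope; inhibition % = (1 − infected treated / infected control) × 100. IC50 from concentration–response curves at 72 h; means of at least three independent experiments.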

Leishmania major [5] = test: Antileishmanial activity against Leishmania major promastigotes assessed as parasite growth inhibition measured after 72 hrs by MTT based ELISA reader analysis

Row | Compound | IC50 [1] | IC50 (Leishmania major [2]) | CC50 at 72 h [3] | selectivity ratio [4] | IC50 (Toxoplasma gondii) | IC50 (Leishmania major [5])
1 | COc1ccc(C2C3=C(Nc4[nH]c(=O)[nH]c(=O)c42)c2ccccc2C3=O)cc1OC (configuration not stated) | 20.3 µM | 6.94 µM | 8.03 µM | 1.1 | 7.31 µM | > 31 µM
2 | COc1cc(C2C3=C(Nc4[nH]c(=O)[nH]c(=O)c42)c2ccccc2C3=O)cc(I)c1OC (configuration not stated) | – | 14 µM | 0.42 µM | 0.89 | 0.47 µM | > 23.6 µM
3 | COc1ccc(-c2c3c(nc4[nH]c(=O)[nH]c(=O)c24)-c2ccccc2C3=O)cc1Br | – | 35.8 µM | 9.55 µM | 0.91 | 11.8 µM | 25.1 µM
4 | COc1cc(C2C3=C(Nc4[nH]c(=O)[nH]c(=O)c42)c2ccccc2C3=O)cc(OC)c1O (configuration not stated) | 17.1 µM | 21.2 µM | 6.08 µM | 0.55 | 11 µM | 31.7 µM
5 | COc1ccc(C2C3=C(Nc4[nH]c(=O)[nH]c(=O)c42)c2ccccc2C3=O)cc1Br (configuration not stated) | – | 1.9 µM | 1.73 µM | 0.96 | 1.81 µM | > 27.6 µM
6 | COc1cc(C2C3=C(Nc4[nH]c(=O)[nH]c(=O)c42)c2ccccc2C3=O)cc(OC)c1OC (configuration not stated) | 21.5 µM | 21.2 µM | 2.1 µM | 0.76 | 2.77 µM | > 28.8 µM
7 | COc1cc(C2C3=C(Nc4[nH]c(=O)[nH]c(=O)c42)c2ccccc2C3=O)cc(Cl)c1OC (configuration not stated) | – | 6.17 µM | 0.3 µM | 0.73 | 0.41 µM | > 28.6 µM
8 | COc1cc(-c2c3c(nc4[nH]c(=O)[nH]c(=O)c24)-c2ccccc2C3=O)cc(I)c1OC | – | 15.4 µM | 2.22 µM | 0.9 | 2.47 µM | 23 µM
9 | O=C1C2=C(Nc3[nH]c(=O)[nH]c(=O)c3C2c2cccc(O)c2)c2ccccc21 (configuration not stated) | 93.4 µM | 27 µM | 9.46 µM | 0.4 | 23.7 µM | > 34.8 µM
10 | O=C1C(O)=C([C@H]2CC[C@H](c3ccc(Cl)cc3)CC2)C(=O)c2ccccc21 [ATOVAQUONE] | – | – | 9.5 µM | 136 | 0.07 µM | –
11 | COc1ccc(-c2c3c(nc4[nH]c(=O)[nH]c(=O)c24)-c2ccccc2C3=O)cc1OC | – | 6.73 µM | 0.87 µM | 0.78 | 1.12 µM | 29.4 µM
12 | COc1cc(-c2c3c(nc4[nH]c(=O)[nH]c(=O)c24)-c2ccccc2C3=O)cc(Cl)c1OC | – | 18.6 µM | 0.85 µM | 1.23 | 0.69 µM | 28.2 µM
13 | COc1ccc(-c2c3c(nc4[nH]c(=O)[nH]c(=O)c24)-c2ccccc2C3=O)cc1F | – | 15.7 µM | 4.11 µM | 0.44 | 9.25 µM | 6.68 µM
